# mABHD4 FP – ABHD4 (mouse) inhibition, primary FP screen. Q8VD66. purified mABHD4, FP-Rh probe fluorescence polarization. inhibition, % at 8.92 µM. actives 0.54% (n = 370,000);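 active = inhibition exceeding the mean over every tested compound plus 3 SD, cut at about 30% in these data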;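 also: 0% = plate median of compound wells and 100% = S159A mutant with DMSO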
#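 Assay system: Wild-type mouse ABHD4 protein | Medium: HEPES pH 7.0 buffer, 150 mM NaCl, 0.01% Pluronic F-127 | Incubation: Enzyme–compound pre-incubation 45 min, then probe 60 min, both 25 °C | Technique: Fluorescence polarization with parallel and perpendicular emission, 525/598 nm | Evaluation: % inhibition of FP-Rh probe binding versus controls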
# rCAG binder – r(CAG) repeat RNA binding. TO-PRO-1 dye displacement fluorescence. inhibition, % at 3 µM. actives 1.3% (n = 370,000). AID 651821;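 active = inhibition above the plate cutoff, the mean of all test compounds on that plate plus 3 SD, cut at about 35% in these data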;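 also: 0% = DMSO alone and 100% = 100 µM mitoxantrone as full dye displacement; higher means more dye released from RNA so lower well fluorescence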
# TCR CD3 inh – blocks the human TCR-CD3 interaction | TAMRA-labeled TCR probe fluorescence, biochemical | inhibition, % at 9.4 µM | actives 0.37% (n = 360,000) | AID 651800; in the data active = inhibition above about 19%;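 also: recombinant mutant TCR 2C K166C tagged with TAMRA read by polarization; 0% = receptor in buffer alone and 100% = receptor with positive control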
# PRMT1 inh – PRMT1 (human) inhibition, primary screen; inhibition, % at 2.79 µM; AID 652257; actives 1.3% (n = 370,000); recombinant PRMT1, activity-based probe fluorescence polarization; Q99873;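 active = inhibition above about 21% made by adding two undisclosed values, limit read from the data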
# SIAE inh – human SIAE inhibition, primary screen | Q9HAT2 | SIAE FP-Rh probe binding, fluorescence polarization | inhibition, % at 9.66 µM | actives 0.69% (n = 370,000);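 active = inhibition above a cutoff: mean of compounds within the control limits plus 3 SD of those, cut at about 17% in these data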;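 also: 0% = plate median of compound wells and 100% = probe without SIAE protein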
# Target sequence (Q9HAT2 whole entry, looked up): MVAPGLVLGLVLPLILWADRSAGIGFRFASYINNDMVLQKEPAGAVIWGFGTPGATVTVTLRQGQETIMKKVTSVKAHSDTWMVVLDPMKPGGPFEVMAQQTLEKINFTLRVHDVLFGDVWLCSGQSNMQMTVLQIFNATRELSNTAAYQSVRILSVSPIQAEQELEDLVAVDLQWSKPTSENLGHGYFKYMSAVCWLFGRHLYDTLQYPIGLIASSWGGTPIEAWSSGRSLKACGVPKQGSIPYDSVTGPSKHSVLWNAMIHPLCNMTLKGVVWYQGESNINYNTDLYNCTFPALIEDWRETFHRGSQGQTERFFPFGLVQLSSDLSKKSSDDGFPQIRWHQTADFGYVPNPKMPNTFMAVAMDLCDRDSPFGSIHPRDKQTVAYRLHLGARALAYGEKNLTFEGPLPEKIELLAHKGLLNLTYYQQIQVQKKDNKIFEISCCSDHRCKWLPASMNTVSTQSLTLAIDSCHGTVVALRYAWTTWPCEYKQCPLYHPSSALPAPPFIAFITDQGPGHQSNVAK
# PRMT1 confirm – confirmation of human PRMT1 inhibitors | shares compounds with PRMT1 inh | AID 687036 | actives 42% (n = 3,300) | inhibition, % at 2.79 µM | recombinant His-PRMT1, activity-based probe fluorescence polarization;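 active = mean inhibition across replicates above the hit cutoff derived for the earlier primary screen, cut at about 22% in these data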
# * marks the source's active call; other numbers are inactive results; x = no result given. Compounds with a hit are over-represented: about 3.3% of the library has one in this group of screens.
SMILES,mABHD4 FP,rCAG binder,TCR CD3 inh,PRMT1 inh,SIAE inh,PRMT1 confirm
CCc1c(C(=O)Nc2ccccc2)c(C)[nH]c(=S)c1C#N,-4.0,6.2,-2.5,42.7*,-5.5,87.9*
Cc1ccccc1NC(=O)OC1CCC12CCCCC2 (stereo unspecified),2.6,-0.6,x,4.8,2.0,x
COC(=O)c1ccc(-c2ccco2)n1Cc1nc(-c2ccc(OC)c(OC)c2)oc1C,5.6,15.2,-7.4,29.5*,-8.8,2.8
COc1cc2c(cc1OC)CN(C1CC(=O)N(c3c(C)cccc3C)C1=O)CC2 (stereo unspecified),-9.9,12.9,-6.8,31.6*,-8.0,1.3
Cc1ccc(-c2cc(-c3ccc(Cl)cc3)c(C#N)c(N)n2)o1,4.8,22.7,-5.2,42.4*,-2.1,62.9*
Cc1ccc(NC(=S)N2CCSC2c2cccs2)cc1 (stereo unspecified),-1.4,0.8,0.0,59.5*,-2.3,10.2
N#CC(=C1C=CC(=NO)C(Cl)=C1)c1ccccc1,14.1,10.6,0.0,8.1,-17.5,x
CC(C)n1ncc2c(C(=O)Nc3ccccc3SCC(N)=O)cc(C3CC3)nc21,-6.3,-0.3,-1.7,79.5*,-4.1,-2.7
COc1cc(/C=C2/C(=O)NN(c3ccc(F)cc3)C2=O)cc(Cl)c1O,12.4,15.5,-0.7,4.9,5.9,x
COc1cccc(NC(=S)NCc2ccc3c(c2)cc(C)n3C)c1,13.0,8.8,-0.1,4.0,9.4,x
N#Cc1nccnc1S(=O)(=O)c1cccs1,2.6,-1.8,-1.0,84.2*,-4.0,82.3*
CCC(=O)/C=C1\Sc2ccc(OC)cc2N1CC,-3.1,-1.4,1.3,52.4*,0.1,19.1
COc1cc(CNc2ccc3[nH]c(=O)[nH]c3c2)ccc1OCc1ccc(C)cc1,19.7,15.4,-0.6,34.9*,12.5,8.1
CC1(c2nnc(-c3ccc(Cl)cc3)o2)CC(c2ccc(Cl)cc2)=NO1 (stereo unspecified),3.0,-0.2,8.1,-2.1,1.5,x
CC(C)CCNC(=O)C1CCN(S(=O)(=O)c2ccc3nc4c(c(C(=O)O)c3c2)CCCCC4)CC1,-0.4,12.7,3.7,0.6,-5.8,x
COc1cc(OC)cc(N2C(=O)CC(N3CCC(C(=O)N4CCCCC4)CC3)C2=O)c1 (stereo unspecified),-15.7,-3.2,1.0,77.9*,-4.2,1.8
COc1ccc(Cc2c(-c3ccco3)nc3ccc(Br)cn23)c(C)c1,14.4,18.1,6.5,30.9*,-3.9,20.0
CCN1CCN(Cc2ccc(NC(=O)c3ccc(C)c(NC(=O)C4=NN(c5ccccc5)C(=O)C4)c3)cc2C(F)(F)F)CC1,18.1,33.8,-7.9,4.0,12.8,x
O=C(C1=NN[C@@H]2C(=O)N(c3ccccc3C(F)(F)F)C(=O)[C@H]12)C(c1ccccc1)c1ccccc1,-12.7,11.3,4.3,-0.3,3.1,x
Cc1ccccc1CS(=O)(=O)c1nnc([C@H](Cc2ccccc2)NC(=O)OC(C)(C)C)o1,10.4,-0.3,1.7,37.8*,1.8,25.9*
Oc1c(Br)cc(Br)cc1CNc1ccccn1,1.9,-0.8,1.4,0.9,3.5,x
CCN(CC)c1ccc(S(=O)(=O)N2CCOCC2)cc1NC(=O)CSC(=S)N1CCCC1,-4.9,-1.4,2.3,10.4,1.9,x
Cc1ccc(Nc2nc(-c3cccs3)cs2)nc1,14.0,7.4,-4.3,1.7,6.1,x
O=C(C1CCC1)N1CCc2cc(S(=O)(=O)N3CCCC3)ccc21,4.2,1.3,x,2.2,-3.3,x
O=C(COc1ccccc1F)Nc1ccc(S(=O)(=O)Nc2nccs2)cc1,-5.7,10.1,5.3,-1.9,6.6,x
CC1CCN(C(=O)CCC(=O)N2CC(C)Oc3ccccc32)CC1 (stereo unspecified),-13.5,-0.3,-3.6,1.6,2.9,x
Cc1ccc(/C=C/C(=O)N2CCN(c3ncccn3)CC2)o1,-2.8,6.7,6.0,50.5*,-0.7,36.2*
NS(=O)(=O)c1ccc(CCNC2CC(=O)N(CCc3ccccc3)C2=O)cc1 (stereo unspecified),9.1,-2.6,-0.7,33.7*,2.9,-2.5

# Compound activity from PubChem BioAssay.
